Drawing on the array DNA melting data of Ke et al. (doi:10.1101/2024.01.08.574731), this text covers Tm and folding enthalpy for 37 sequences.

A short description of data set [1]: melting temperature; fluorescence melt of hairpins on a sequencing array, two-state fit, raised by 9.35 °C to match UV melts. As to conditions: sodium 0.088 M. The method, boiled down: (§1)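 Folding enthalpy and melting temperature come from bootstrapped two-state fits to Cy3 fluorescence of library hairpins carrying annealed Cy3 and quencher oligos on a sequenced MiSeq flow cell. Imaging was done in 50 mM Na-HEPES pH 8.0, 25 mM NaCl, stepping by 2.5 °C up to 60 °C, and signals were normalised to pre-quench Cy3 and to control constructs. Results of four replicates were combined by inverse variance, and fitted temperatures were raised by 9.35 °C to match UV melts.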

Data set [2] in a line: folding enthalpy; higher = less favourable; fluorescence melt of hairpins on a sequencing array, two-state fit. As to conditions: sodium 0.088 M. The procedure, abridged: as §1

For the sequence GGCCAGGGAAACCCGACC ((.(.((....)).).)), the Tm in data set [1] was 32.5 °C. Besides, in data set [2], the folding enthalpy was -11.9 kcal/mol.

Consider GGCCATCGAAAGATAGCC (((.(((....))).))), for which, in data set [1], the Tm worked out at 48.3 °C. The folding enthalpy in data set [2] was -29.4 kcal/mol.

In the case of GGCCATTCGAAAGAAGCC (((..(((....)))))), the Tm in data set [1] was 33.1 °C. In addition, the folding enthalpy in data set [2] is -19.9 kcal/mol.

For GGCCCAGGAAACTGGGTC (.(((((....))))).), the Tm in data set [1] was 59.8 °C. For the same sequence, in data set [2], the folding enthalpy is -34.5 kcal/mol.

Regarding GGCCCATCGAAAGATGCC (((..(((....)))))), the Tm in data set [1] came to 34.6 °C. Also, in data set [2], the folding enthalpy is -12.4 kcal/mol.

Consider GGCCCCACGAAAGTGGCC (((..(((....)))))), for which the Tm in data set [1] amounted to 44.7 °C. In data set [2], the folding enthalpy is -11.8 kcal/mol.

For GGCCCCGGAAACGGGACC ((.((((....)))).)), the Tm in data set [1] stood at 59 °C. Further, the folding enthalpy in data set [2] is -25.8 kcal/mol.

As for GGCCCGCGAAAGCGCGCC (((.(((....))).))), the Tm in data set [1] amounted to 64.4 °C. In addition, the folding enthalpy in data set [2] was -26.5 kcal/mol.

For the sequence GGCCCGCGAAAGCGTGCC (((.(((....))).))), in data set [1], the Tm was found to be 67.3 °C. Besides, the folding enthalpy in data set [2] was -26.5 kcal/mol.

As to GGCCCTCGAAAGAGTGCC (((.(((....))).))), in data set [1], the Tm stood at 53.3 °C. For the same sequence, the folding enthalpy in data set [2] is -44.1 kcal/mol.

Consider GGCCCTGGAAACAAGGCC ((((.((....)).)))), for which the Tm in data set [1] came out at 48.3 °C. Moreover, the folding enthalpy in data set [2] is -36.7 kcal/mol.

As to GGCCCTTCGAAAGAAGCC (((..(((....)))))), the Tm in data set [1] was found to be 27.3 °C. The folding enthalpy in data set [2] is -12.6 kcal/mol.

Turning to GGCCGCACGAAAGTGGCC (((..(((....)))))), the Tm in data set [1] was 58.9 °C. Besides, the folding enthalpy in data set [2] was -26.5 kcal/mol.

On to GGCCGCGAAAGCGATGCC ((((((....)))..))), for which the Tm in data set [1] came out at 59.3 °C. Also, the folding enthalpy in data set [2] was -25.2 kcal/mol.

Consider GGCCGCGAAAGCGTGGCC ((((((....)))..))), for which, in data set [1], the Tm is 69.2 °C. Also, the folding enthalpy in data set [2] is -22.8 kcal/mol.

For the sequence GGCCGCGGAAACACGGCC (((((.(....).))))), the Tm in data set [1] amounted to 66.1 °C. Moreover, the folding enthalpy in data set [2] is -45.4 kcal/mol.

Consider GGCCGGGGAAACCCGACC ((.((((....)))).)), for which the Tm in data set [1] amounted to 57.2 °C. Moreover, the folding enthalpy in data set [2] is -34.5 kcal/mol.

In the case of GGCCGTGCGAAAGCAGCC (((..(((....)))))), in data set [1], the Tm amounted to 46.6 °C. In data set [2], the folding enthalpy is -16.3 kcal/mol.

GGCCGTGGAAACACGACC ((.((((....)))).)): in data set [1], the Tm was 55 °C. Besides, the folding enthalpy in data set [2] was -36.2 kcal/mol.

On to GGCCGTGGAAACACGGTC (.(((((....))))).), for which the Tm in data set [1] turned out to be 65.3 °C. The folding enthalpy in data set [2] was -24.3 kcal/mol.

Turning to GGCCTACCGAAAGGTGCC (((..(((....)))))), the Tm in data set [1] amounted to 46.7 °C. Also, the folding enthalpy in data set [2] is -20.7 kcal/mol.

GGCCTAGGAAACTGGGTC (.((.((....)).)).): in data set [1], the Tm was 40.9 °C. In addition, in data set [2], the folding enthalpy is -28.5 kcal/mol.

Turning to GGCCTATCGAAAGATGCC (((..(((....)))))), in data set [1], the Tm came out at 36.1 °C. Further, the folding enthalpy in data set [2] is -22.8 kcal/mol.

On to GGCCTCGGAAACGAAGCC (((.(((....))).))), for which, in data set [1], the Tm is 47.8 °C. Moreover, the folding enthalpy in data set [2] is -30.8 kcal/mol.

For GGCCTGCCGAAAGGCGCC (((..(((....)))))), the Tm in data set [1] is 49.4 °C. In data set [2], the folding enthalpy is -13.7 kcal/mol.

For GGCCTGCGAAAGCATGCC (((.(((....))).))), the Tm in data set [1] was 58.4 °C. Moreover, the folding enthalpy in data set [2] was -28.2 kcal/mol.

For the sequence GGCCTGGGAAACTGGGCC ((((..(....)..)))), the Tm in data set [1] was determined as 54.7 °C. Besides, the folding enthalpy in data set [2] is -38 kcal/mol.

Take GGCCTTCCGAAAGGAGCC (((..(((....)))))): in data set [1], the Tm was 38.9 °C. Moreover, in data set [2], the folding enthalpy was -19.1 kcal/mol.

As to GGCCTTTCGAAAGAAGCC (((..(((....)))))), in data set [1], the Tm worked out at 37.2 °C. Moreover, the folding enthalpy in data set [2] was -29.9 kcal/mol.

GGCGAACCGAAAGGTGCC (((..(((....)))))): the Tm in data set [1] was found to be 53.7 °C. Also, the folding enthalpy in data set [2] is -28.3 kcal/mol.

On to GGCGAACGAAAGTTGGCC (((.(((....))).))), for which, in data set [1], the Tm came to 59 °C. The folding enthalpy in data set [2] is -42.5 kcal/mol.

Consider GGCGAAGCGAAAGCTGCC (((..(((....)))))), for which, in data set [1], the Tm amounted to 52.8 °C. In addition, in data set [2], the folding enthalpy is -17.7 kcal/mol.

With GGCGAAGGAAACTTCGTC (.(((((....))))).), in data set [1], the Tm amounted to 53.1 °C. Besides, the folding enthalpy in data set [2] was -35.7 kcal/mol.

For GGCGACCGAAAGGTGCC (((.(((....)))))), the Tm in data set [1] worked out at 63.5 °C. Moreover, the folding enthalpy in data set [2] is -20.9 kcal/mol.

As to GGCGACCGAAAGGTGGCC (((.(((....))).))), the Tm in data set [1] stood at 67.9 °C. Further, the folding enthalpy in data set [2] is -29.2 kcal/mol.

As for GGCGACGAAAGTCTCGCC ((((((....)))..))), in data set [1], the Tm worked out at 55.2 °C. In data set [2], the folding enthalpy is -25.7 kcal/mol.

As for GGCGACGGAAACACCGCC ((((..(....)..)))), the Tm in data set [1] was 44.5 °C. The folding enthalpy in data set [2] is -29.3 kcal/mol.
